Screens as filed in PubChem.
GASC-1 inh: inhibitors of human GASC-1 (JMJD2C) demethylase; AID 2099; GST-JMJD2C(1-420) H3K9me3 demethylation, DELFIA europium; inhibition, % at 2.35 µM; 0.069% of 330,000 active; Q9H3R0;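 active = more than half of a compound's replicate wells show inhibition beyond 50%, single wells judged on their own value; inconclusive = some, but no more than half, of replicates pass 50% inhibition; inactive = no replicate passes 50% inhibition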;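 note: signal counts dimethyl H3K9 product captured on neutravidin plate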
SENP1 inh: SENP1 (human) catalytic domain inhibition | recombinant SENP1 catalytic domain, CyPet-SUMO1-YPet FRET cleavage | inhibition, % at 10 µM | 0.21% of 360,000 active | AID 624204;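 active = inhibition at least 30% at 10 µM, raw YFP signal under a set limit, fluorescence ratio 0.5 to 1.5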
Target sequence (Q9P0U3 419-644 limits assumed): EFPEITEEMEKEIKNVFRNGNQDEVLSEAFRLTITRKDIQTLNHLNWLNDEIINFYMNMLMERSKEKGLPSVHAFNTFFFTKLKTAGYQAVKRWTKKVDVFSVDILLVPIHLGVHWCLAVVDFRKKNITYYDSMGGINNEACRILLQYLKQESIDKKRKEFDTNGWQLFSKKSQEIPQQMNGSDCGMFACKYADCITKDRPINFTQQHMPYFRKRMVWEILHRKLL
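system = hSENP1 catalytic domain, recombinant | reagent = SFCypet-SUMO1-SFYpet substrate at 25 nM | doses = one dose per compound, 10 µM, 0.5% DMSO | incubation = enzyme reaction for 50 min at room temperature, dark | measured by = FRET, CFP and YFP emission | controls = no-enzyme low, enzyme-DMSO high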
FAS TE block: blocks the thioesterase domain of human fatty acid synthase. inhibition, % at 15 µM. recombinant FAS-TE, OMFH fluorogenic substrate, fluorescence endpoint. 0.67% of 360,000 active. AID 602261;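 active = compounds whose normalised, plate-corrected inhibition of enzyme fluorescence in the single-dose primary screen is 50% or more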
Arrestin-AP2 inh: blocks beta-arrestin peptide binding to AP2 adaptin; FITC-arrestin peptide / GST-AP2 beads, flow cytometry; AP2 beta2 appendage carries R879A mutation; 0.31% of 340,000 active; AID 504490; inhibition, % at 10 µM;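 active = inhibition above a set limit, near 3 SD of compounds lacking own fluorescence, cut at about 54% in these data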
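Material – AP2 appendage R879A on GSH beads · Buffer or medium – PBS with 0.05% Tween 20 and 0.1% BSA · Probe or stimulus – fluorescein-tagged arrestin peptide at 50 nM final · Incubation – compound with beads 12 min RT, then probe 1 h RT · Detection – high-throughput flow cytometry of beads, ex 488, em 535 nm · Evaluation – percent response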
FAS-TE conf: FAS thioesterase (human) inhibition, confirmation; inhibition, % at 15 µM; recombinant FAS-TE, OMFH fluorogenic substrate, fluorescence; 45% of 2,300 active; shares compounds with FAS TE block;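 active = compounds inhibiting the enzyme by at least 50% at 15 µM in any one of the replicates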
Hits are given with their value; . = inactive; ? = inconclusive; / = no result given. Only some compounds are listed: those with a hit (about 1.1% of all), similar ones and a draw of the others.

SMILES	GASC-1 inh	SENP1 inh	FAS TE block	Arrestin-AP2 inh	FAS-TE conf
C[C@H]1CN([C@@H](C)CO)S(=O)(=O)c2ccc(Br)cc2O[C@H]1CN(C)C(=O)Cc1ccccc1	/	.	.	/	/
Cn1c(-c2ccc(F)cc2)cnc1NCc1cccc([N+](=O)[O-])c1	.	.	76.3	.	78.3
O=C(CCCn1c(=O)[nH]c2ccsc2c1=O)Nc1ccc(F)cc1	.	.	.	.	/
Cc1c(Br)c([N+](=O)[O-])nn1CC(=O)Nc1ccc(Cc2ccncc2)cc1	.	.	68	.	64
CC1(C)CC(NC(=O)C2CCN(S(=O)(=O)c3ccccc3C(F)(F)F)CC2)CC(C)(C)N1	.	.	.	.	/
CCOC(=O)c1nc(NNC(=O)c2ccc([N+](=O)[O-])cc2)sc1C	.	.	53	.	.
O=[N+]([O-])c1ccc(-c2nc(Nc3cccc(O)c3)c3ccccc3n2)cc1	.	.	56	.	54
COc1ccc(C(=O)N/C(=C\c2cn(S(=O)(=O)N(C)C)c3ccccc23)C(=O)N2CCCC2)cc1	/	.	80	/	90
COc1ccccc1C/C(N)=N/OC(=O)c1ccc(C)c([N+](=O)[O-])c1	.	.	.	.	/
NC(=O)[C@H]1CC2(CC(c3cccc(NC(=O)COc4ccc(Cl)cc4)c3)=NO2)CN1C(=O)CC(c1ccccc1)c1ccccc1 (stereo not given in full)	?	.	64	.	.
Nc1ccn([C@@H]2O[C@H](C(=O)N[C@H](COC=O)Cc3ccccc3)[C@@H](O)[C@H]2O)c(=O)n1	/	.	.	/	/
NS(=O)(=O)c1cccc(NC(=O)CCSc2ccccc2Cl)c1	.	.	.	.	/
Cc1ccc(C(=O)NCCSC(C)(C)C)cc1[N+](=O)[O-]	.	.	56	.	56
COc1cc(CC(=O)OCC(=O)N2CCN(C(=O)c3ccco3)CC2)cc(OC)c1OC	.	.	.	.	/
Cc1nn(C)c(Cl)c1/C=N/OC(=O)c1ccccc1	.	.	.	.	/
CC(C)Cn1c(O)c(N=NC(=O)c2cccc(S(=O)(=O)N3CCCCC3)c2)c2ccccc21	.	.	58	.	.
COc1ccc(N2C(=O)C3ON(C4SC(=S)N(C)C4(C)C)C(c4ccc(Cl)cc4)C3C2=O)cc1 (stereo not given)	.	.	71	.	.
CCc1cccc2sc(N3CCN(C(=O)c4ccc([N+](=O)[O-])o4)CC3)nc12	.	.	51.5	.	40.0
CC[C@]1(c2cccc(C)c2)C(=O)N(C(=O)OC)N1C(=O)OC	.	.	62	.	59
CCc1noc(C)c1C(=O)OC(C)C(=O)Nc1cc([N+](=O)[O-])ccc1OC (stereo not given)	.	.	74.9	.	.
O=C(NCc1ccccc1)/C(=C\c1cccc([N+](=O)[O-])c1)NC(=O)c1ccco1	/	.	68.0	/	76.2
O=C(Nc1ncc(Cc2ccccc2Cl)s1)C1=NCCN1	.	.	.	.	/
COc1cc(F)ccc1-c1cc(C(=O)NCc2cccc(Cl)c2)[nH]n1	/	.	.	/	/
Cc1ccc(-c2csc3nc4ccc(C(=O)NCCO)cc4c(=O)n23)cc1	.	.	.	.	/
CCOC1=C2[C@H](c3cccc(Cl)c3)N(S(=O)(=O)c3ccc(C)cc3)C[C@H]2n2c(=O)n(-c3ccccc3)c(=O)n2C1	/	.	70	/	.
O=C(Nc1nc(-c2ccccc2)cs1)c1ccc2c(=O)n3c(nc2c1)CCCCC3	.	.	62.2	.	.
O=[N+]([O-])c1ccc(Cl)c(-c2ccc(/C=N/n3cnnc3)o2)c1	.	.	.	.	/
